For assay [1], the target named is Adenosine receptors; A2b & A3 (Homo sapiens) (UniProt P29275+P0DMS8). As to the kind of experiment: Ratio of binding affinity of human A2B receptor to that of human A3 receptor. The class given is protein assay. The gist of the method: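 Ki ratio, n=3-6, 6–8 concentrations. A2B in HEK-293 membranes (20 μg): 40 nM [3H]DPCPX, 50 mM Tris HCl, 10 mM MgCl2, 1 mM EDTA, 0.1 mM benzamidine pH 7.4, 2 IU/mL adenosine deaminase, 60 min at 25 °C, nonspecific with 100 μM NECA. A3 in CHO membranes (50 μg): 1 nM [3H]MRE3008-F20, 120 min at 4 °C.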

For assay [2], the target named is T1, Adenosine receptor A2b (Homo sapiens, UniProt P29275).
T1 sequence (P29275 whole entry): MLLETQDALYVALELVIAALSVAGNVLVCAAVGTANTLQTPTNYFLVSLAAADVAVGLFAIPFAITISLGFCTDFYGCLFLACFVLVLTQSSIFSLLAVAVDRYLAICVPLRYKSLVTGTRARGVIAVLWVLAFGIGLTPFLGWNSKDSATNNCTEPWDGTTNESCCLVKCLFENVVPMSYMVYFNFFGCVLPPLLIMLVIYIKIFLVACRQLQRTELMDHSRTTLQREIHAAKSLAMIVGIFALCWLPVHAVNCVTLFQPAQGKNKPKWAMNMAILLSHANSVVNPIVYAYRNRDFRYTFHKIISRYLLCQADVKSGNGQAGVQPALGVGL
As to the kind of experiment: Displacement of [3H]DPCPX from Adenosine A2b receptor expressed in CHO cells. The class given is cell-based.

Assay [3] concerns the target T2, Adenosine receptor A1 (Homo sapiens, UniProt P30542).
T2 sequence (P30542 whole entry): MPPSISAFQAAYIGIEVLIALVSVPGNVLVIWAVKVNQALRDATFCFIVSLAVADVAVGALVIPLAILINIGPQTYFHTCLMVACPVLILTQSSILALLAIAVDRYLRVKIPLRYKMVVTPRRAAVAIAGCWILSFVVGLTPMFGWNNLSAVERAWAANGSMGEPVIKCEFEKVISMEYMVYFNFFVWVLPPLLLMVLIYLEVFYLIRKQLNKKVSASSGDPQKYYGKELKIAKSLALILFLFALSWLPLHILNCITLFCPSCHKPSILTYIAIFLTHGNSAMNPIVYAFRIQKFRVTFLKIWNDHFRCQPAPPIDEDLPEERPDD
Briefly: Displacement of [3H]DPCPX from human adenosine A1 receptor expressed in CHO cells; range 191-339. Format: cell-based. (In general: Loss of bound radioactivity is the signal in a displacement assay; it reports binding, not function.)

The target of assay [4] is T3, Adenosine receptor A3 (Homo sapiens, UniProt P0DMS8).
T3 sequence (P0DMS8 whole entry): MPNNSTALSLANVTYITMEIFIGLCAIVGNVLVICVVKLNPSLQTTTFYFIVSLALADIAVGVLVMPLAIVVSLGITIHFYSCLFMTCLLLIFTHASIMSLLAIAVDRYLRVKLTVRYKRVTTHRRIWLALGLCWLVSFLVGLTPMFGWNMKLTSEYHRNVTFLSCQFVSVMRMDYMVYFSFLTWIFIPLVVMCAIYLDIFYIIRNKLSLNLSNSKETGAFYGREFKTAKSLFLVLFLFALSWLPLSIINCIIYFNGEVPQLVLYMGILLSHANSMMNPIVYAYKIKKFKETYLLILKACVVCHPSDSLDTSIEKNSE
As to the kind of experiment: Displacement of [3H]MRE3008-F20 from human adenosine A3 receptor expressed in CHO cells; range 17-36. The class given is cell-based.

The target in assay [5] is T4, Adenosine receptor A2a (Homo sapiens, UniProt P29274). As to the kind of experiment: Displacement of [3H]-SCH- 58261 from human adenosine A2A receptor expressed in CHO cells; range 1770-2327. The class given is cell-based.
T4 sequence (P29274 whole entry): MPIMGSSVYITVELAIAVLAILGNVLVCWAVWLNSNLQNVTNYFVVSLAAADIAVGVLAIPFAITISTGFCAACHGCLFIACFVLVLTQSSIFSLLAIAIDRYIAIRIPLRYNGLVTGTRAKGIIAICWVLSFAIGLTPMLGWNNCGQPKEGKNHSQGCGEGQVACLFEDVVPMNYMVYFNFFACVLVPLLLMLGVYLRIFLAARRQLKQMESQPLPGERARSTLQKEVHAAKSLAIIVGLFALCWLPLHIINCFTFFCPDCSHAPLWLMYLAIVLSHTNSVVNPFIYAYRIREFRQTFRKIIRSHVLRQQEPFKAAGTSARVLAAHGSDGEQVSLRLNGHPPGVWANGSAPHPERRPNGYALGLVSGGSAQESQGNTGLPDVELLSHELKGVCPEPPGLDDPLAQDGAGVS
Assay [6] concerns the target T5, Adenosine receptor A3 (Homo sapiens) (UniProt P0DMS8).
T5 sequence (whole entry): T3 sequence (P0DMS8 whole entry)
As to the kind of experiment: Percentage of blockade by 1 uM of the inhibition by 100 nM IB-MECA-inhibited cAMP accumulation in CHO cells expressing human adenosine A3 receptor. Format: functional, cell-based. The gist of the method:
(§1)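 CHO cells stably expressing human A3 receptor; membranes in 50 mM Tris HCl, 10 mM MgCl2, 1 mM EDTA pH 7.4 with 5 μM GTP, 0.5 mM […] and 2.0 IU/mL adenosine deaminase. Preincubated 10 min at 37 °C, then IB-MECA (100 nM) and/or antagonist with 1 mM ATP and 10 μM forskolin for 10 min. Boiled 2 min. cAMP read by [3H]cAMP competition with adrenal binding protein.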
For orientation: cAMP levels reflect the balance of adenylyl cyclase and phosphodiesterase activity.

For assay [7], the target named is Adenosine receptors; A1 & A3 (Homo sapiens) (UniProt P30542+P0DMS8). Briefly: Ratio of binding affinity of human A1 receptor to that of human A3 receptor. The class given is protein assay. The gist of the method: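 Ki ratio from displacement in CHO membranes, 6–8 concentrations, n=3-6, filtration counting. A1: 1 nM [3H]DPCPX, 50 μg protein, 120 min at 25 °C, nonspecific with 10 μM CHA. A3: 1 nM [3H]MRE3008-F20, 50 μg protein, Tris/10 mM MgCl2 pH 7.4, 120 min at 4 °C, nonspecific with 1 μM MRE3008-F20.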

The target in assay [8] is T1, Adenosine receptor A2b. As to the kind of experiment: Displacement of [3H]-DPCPX from Adenosine A2b receptor expressed in […]; range 719-895. The class given is cell-based.
The target in assay [9] is T3, Adenosine receptor A3. As to the kind of experiment: Displacement of [3H]MRE3008-F20 from human adenosine A3 receptor expressed in CHO cells; range 33-48. The class given is cell-based.
Assay [10] deals with T4, Adenosine receptor A2a. As to the kind of experiment: Displacement of [3H]-SCH- 58261 from human adenosine A2A receptor expressed in CHO cells; range 880-1160. The class given is cell-based. The gist of the method:
(§2)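 Membranes from CHO cells stably expressing human A2A receptor, grown in DMEM/F12 without nucleosides, resuspended in 50 mM Tris HCl, 10 mM MgCl2, pH 7.4; 50 μg protein/assay. Competition with [3H]SCH 58261 at 6–8 or more compound concentrations, 60 min at 25 °C; nonspecific binding with 50 μM NECA. Filtration on GF/B filters, scintillation counting; n=3-6.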

For assay [11], the target named is T2, Adenosine receptor A1. As to the kind of experiment: Displacement of [3H]DPCPX from human adenosine A1 receptor expressed in CHO cells; range 149-204. The class given is cell-based.
Assay [12] concerns the target T4, Adenosine receptor A2a. Briefly: Displacement of [3H]-SCH- 58261 from human adenosine A2A receptor expressed in CHO cells; range 47-78. The class given is cell-based. The gist of the method:
as §2

Assay [13] has as its target T5, Adenosine receptor A3 (Homo sapiens). As to conditions: CHO, 1 uM.
Assay [14] concerns the target T3, Adenosine receptor A3. Briefly: Displacement of [3H]MRE3008-F20 from human adenosine A3 receptor expressed in CHO cells; range 23-40. The class given is cell-based.
Assay [15] has as its target T1, Adenosine receptor A2b. Briefly: Displacement of [3H]DPCPX from Adenosine A2b receptor expressed in CHO cells; range 45-64. As to conditions: in the assay text read “HEK-293 cells” for “CHO cells”. The class given is cell-based. The gist of the method: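 Human recombinant A2B receptor was expressed in HEK-293 cell membranes (20 μg protein). Incubated with 40 nM [3H]DPCPX in 50 mM Tris HCl, 10 mM MgCl2, 1 mM EDTA, 0.1 mM benzamidine, pH 7.4, with 2 IU/mL adenosine deaminase, at least 6–8 test concentrations, 60 min, 25 °C. Nonspecific binding was taken with 100 μM NECA; n=3-6.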

Assay [16] deals with T4, Adenosine receptor A2a. Briefly: biochemical.
Assay [17] has as its target T3, Adenosine receptor A3. Briefly: Displacement of [3H]MRE3008-F20 from human adenosine A3 receptor expressed in CHO cells; range 378-488. The class given is cell-based.
Assay [18] addresses T1, Adenosine receptor A2b. As to the kind of experiment: Displacement of [3H]DPCPX from Adenosine A2b receptor expressed in HEK-293 cells; range 38-63.
Assay [19] concerns the target T2, Adenosine receptor A1. As to the kind of experiment: Displacement of [3H]-DPCPX from human adenosine A1 receptor expressed in CHO cells; […]. The class given is cell-based.
Assay [20] has as its target T1, Adenosine receptor A2b. As to the kind of experiment: Displacement of [3H]DPCPX from Adenosine A2b receptor expressed in […]; range 1770-2327. Format: cell-based.
The target in assay [21] is T5, Adenosine receptor A3 (Homo sapiens). As to the kind of experiment: Percent reversal of 100 nM IB-MECA-inhibited cAMP accumulation in CHO cells expressing human adenosine A3 receptor at 1 uM; range 73-110. Format: functional, cell-based. The gist of the method: as §1
For assay [22], the target named is T4, Adenosine receptor A2a. Briefly: Displacement of [3H]-SCH- 58261 from human adenosine A2A receptor expressed in CHO cells; range 150-207. The class given is cell-based.
The target in assay [23] is T3, Adenosine receptor A3. As to the kind of experiment: Displacement of [3H]MRE3008-F20 from human adenosine A3 receptor expressed in CHO cells; range 0.32-0.74. The class given is cell-based.
The target in assay [24] is T3, Adenosine receptor A3. Briefly: Inhibition of cAMP accumulation in CHO cells expressing human adenosine A3 receptor; range 3.5-7.6. The class given is functional, cell-based.

Each structure is given as a SMILES string. pIC50, pKi: −log10 of the molar value. Bounds are passed on as bounds.

As for `COc1ccc(NC(=O)Nc2nc3nn(CCc4cc(Br)c(Br)cc4Br)cc3c3nc(-c4ccco4)nn23)cc1`, the results for the Ratio in [1] and in assay [7] were greater than 400 and 10.2, respectively. In addition, the pKi is less than 5.00 at Adenosine receptor A2b [2], 6.59 at Adenosine receptor A1 [3], 7.60 on Adenosine receptor A3 [4] and 5.69 on Adenosine receptor A2a [5]. In assay [6], this compound yielded an inhibition of 50%.

Regarding `COc1ccc(NC(=O)Nc2nc3nn(CCCc4ccccc4)cc3c3nc(-c4ccco4)nn23)cc1`, the Ratio stood at 20 in [1] and 6.27 in assay [7]. Also, the pKi is 6.10 on Adenosine receptor A2b [8], 7.40 at Adenosine receptor A3 [9] and 6.00 at Adenosine receptor A2a [10]. In addition, the inhibition in [6] was found to be 49%.

`COc1ccc(NC(=O)Nc2nc3nn(CCC(C)C)cc3c3nc(-c4ccco4)nn23)cc1`: the results for the Ratio in assay [1] and in assay [7] were 1.8 and 5.8, respectively. In addition, the pKi at Adenosine receptor A1 [11] is 6.76; at Adenosine receptor A2a [12], 7.19; at Adenosine receptor A3 [14], 7.52; at Adenosine receptor A2b [15], 7.27. In addition, the inhibition in [13] was found to be 48%.

`Nc1nc2nn(CCCc3ccccc3)cc2c2nc(-c3ccco3)nn12`: the results for the negative logarithm of the Ki (pKi) at Adenosine receptor A2a [16], at Adenosine receptor A3 [17] and at Adenosine receptor A2b [18] were 9.80, 6.37 and 7.31, respectively. For the same compound, the Ratio in [1] was determined as 0.011; in assay [7], 0.007. This compound registered an inhibition in assay [6] of 18%.

Take `C=CCn1cc2c(nc(NC(=O)Nc3ccc(OC)cc3)n3nc(-c4ccco4)nc23)n1`: the Ratio stood at 4230 in [1] and 3190 in assay [7]. The pKi on Adenosine receptor A1 [19] was 5.82; at Adenosine receptor A2b [20], 5.69; on Adenosine receptor A2a [22], 6.75; at Adenosine receptor A3 [23] it was 9.32. Also, in assay [21], the inhibition was determined as 90%. The negative logarithm of the IC50 (pIC50) against Adenosine receptor A3 [24] is 8.29.

As a reminder, the pKi is the Ki on a negative log10 scale, so that one unit is a factor of ten. As usually defined, the inhibition is the change of the read-out against control, counted positive when it falls. The term pIC50 denotes the negative decadic logarithm of the IC50, by convention in mol/L. A lower pIC50 goes with a large IC50.

For the origin of these results see ChEMBL document CHEMBL1133118 (J Med Chem, 2000).
